We go through 13 compounds from article PMC12530853 (RSC Advances, 2025).

What all share (assay type): cell-based
Assay [1] relates to CYP24A1 mRNA in HEK293T cells. The assay can be described thus: CYP24A1 mRNA levels by quantitative PCR. The settings on record: 10^−9 M; 24 h; HEK293T cells.
Another assay relates to C. albicans ATCC 10231. The assay can be described thus: Minimum inhibitory concentration. The settings on record: Candida albicans, ATCC10231, read-out: Minimum inhibitory concentration (MIC) C. albicans ATCC 10231. An outline of the steps:
(§1)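 Exponential-phase yeast were washed three times in PBS and suspended at 1 × 10^3 CFU/mL in RPMI 1640. Test compound and fluconazole comparator were twofold serially diluted in microplates, each concentration in triplicate wells. Growth was read as OD600, from which the MIC was determined.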

The subject of the next assay is C. albicans ATCC 14053. The assay can be described thus: Minimum inhibitory concentration. The settings on record: Candida albicans, ATCC14053, read-out: Minimum inhibitory concentration (MIC) C. albicans ATCC 14053. An outline of the steps: as §1
A further assay relates to C. albicans ATCC 24433. In words: Activity against additional fungal strains. The settings on record: Table 2; no quantity or unit printed. An outline of the steps:
(§2)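 Fungi in exponential phase were washed three times in PBS and resuspended at 1 × 10^3 CFU mL−1 in RPMI 1640. Test compound and fluconazole were serially diluted twofold in 96-well plates, in triplicate wells per concentration. MIC was derived from OD600 readings.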

Assay [2] concerns A. brasiliensis TCC 16404. In words: Activity against additional fungal strains. The settings on record: Table 2; no quantity or unit printed. An outline of the steps:
as §2

For the next assay, the system named is FO MYA 3461. In words: Activity against additional fungal strains. The settings on record: Table 2; no quantity or unit printed. Put shortly: as §2
The test system of a further assay is F. solani 46492. The assay can be described thus: Activity against additional fungal strains. The settings on record: Table 2; no quantity or unit printed. An outline of the steps: as §2
The subject of the next assay is C. albicans ATCC 90028. In words: Activity against additional fungal strains. The settings on record: Table 2; no quantity or unit printed. An outline of the steps: as §2
Another assay relates to F. solani 52628. In words: Activity against additional fungal strains. The settings on record: Table 2; no quantity or unit printed. Put shortly:
as §2

Values after ≈ are worked out from the molar mass of the structure shown.

`C=C1/C(=C\C=C2/CCC[C@]3(C)[C@@H]([C@H](C)CCCC(C)(C)O)CC[C@@H]23)C[C@@H](O)C[C@@H]1O` [1,25(OH)2D3, 1,25-dihydroxyvitamin D3, reference compound]: the “CYP24A1 mRNA levels, 1,25(OH)2D3 alone” value in assay [1] is “significantly increased”.
Regarding `Cc1ccc(C=Nc2nc[nH]n2)c(O)c1` [3a, 2-{[(1H-1,2,4-Triazol-3-yl)imino]methyl}-5-methylphenol], the MIC stood at 64 µg/mL (≈ 316 µM) in the assay on C. albicans ATCC 10231 and 128 µg/mL (≈ 633 µM) in the assay on C. albicans ATCC 14053.
As to `O=[N+]([O-])c1ccc(C=Nc2nc[nH]n2)c(O)c1` [3b, 2-{[(1H-1,2,4-Triazol-3-yl)imino]methyl}-5-nitrophenol], the MIC in the assay on C. albicans ATCC 10231 and with C. albicans ATCC 14053 was 64 µg/mL (≈ 274 µM) throughout.
Regarding `Oc1ccc(Cl)cc1C=Nc1ncn[nH]1` [3d, 2-{[(1H-1,2,4-Triazol-5-yl)imino]methyl}-4-chlorophenol], the MIC in the assay on C. albicans ATCC 10231 and with C. albicans ATCC 14053 was 128 µg/mL (≈ 575 µM) each time.
On to `CS(=O)(=O)c1ccc(C=Nc2ncn[nH]2)cc1` [3e, 1-[4-(Methylsulfonyl)phenyl]-N-(1H-1,2,4-triazol-5-yl)methanimine], for which the MIC in the assay with C. albicans ATCC 10231 and in the assay on C. albicans ATCC 14053 was 128 µg/mL (≈ 511 µM) each time.
Regarding `C(=Nc1ncn[nH]1)c1ccc(-c2ccccc2)cc1` [3f, 1-[(1,1′-Biphenyl)-4-yl]-N-(1H-1,2,4-triazol-5-yl)methanimine], the MIC with C. albicans ATCC 10231 and with C. albicans ATCC 14053 was 128 µg/mL (≈ 516 µM) each time.
`Clc1ccc(C=Nc2ncn[nH]2)cc1` [3g, 1-(4-Chlorophenyl)-N-(1H-1,2,4-triazol-5-yl)methanimine]: the MIC with C. albicans ATCC 10231 and with C. albicans ATCC 14053 was above 256 µg/mL throughout.
Turning to `C(=Nc1ncn[nH]1)c1ccncc1` [3h, 1-(Pyridin-4-yl)-N-(1H-1,2,4-triazol-5-yl)methanimine], the MIC in the assay with C. albicans ATCC 10231 and in the assay on C. albicans ATCC 14053 was above 256 µg/mL throughout.
Take `O=[N+]([O-])c1ccc(C=Nc2ncn[nH]2)cc1` [3i, 1-(4-Nitrophenyl)-N-(1H-1,2,4-triazol-5-yl)methanimine]: the MIC in the assay with C. albicans ATCC 10231 and with C. albicans ATCC 14053 was 128 µg/mL (≈ 589 µM) in each case.
Turning to `COc1ccc(C=Nc2ncn[nH]2)cc1` [3j, 1-(4-Methoxyphenyl)-N-(1H-1,2,4-triazol-5-yl)methanimine], the MIC in the assay on C. albicans ATCC 10231 and in the assay with C. albicans ATCC 14053 was above 256 µg/mL in each case.
Take `Oc1ccc(C=Nc2ncn[nH]2)cc1` [3k, 4-{[(1H-1,2,4-Triazol-5-yl)imino]methyl}phenol]: the MIC in the assay on C. albicans ATCC 10231 and in the assay with C. albicans ATCC 14053 was above 256 µg/mL throughout.
Regarding `O=C(O)c1ccc(C=Nc2ncn[nH]2)cc1` [3l, 4-{[(1H-1,2,4-Triazol-5-yl)imino]methyl}benzoic acid], the MIC in the assay with C. albicans ATCC 10231 and in the assay with C. albicans ATCC 14053 was above 256 µg/mL in each case.
`C[C@@H]1C/C=C/C=C/C=C/C=C/[C@H](O[C@@H]2O[C@H](C)[C@@H](O)[C@H](N)[C@@H]2O)C[C@@H]2O[C@](O)(C[C@@H](O)C[C@H]3O[C@@H]3/C=C/C(=O)O1)C[C@H](O)[C@H]2C(=O)O` [Natamycin, reference compound]: the “Interaction against varied fungal strains: C. albicans ATCC 24433” value in the assay with C. albicans ATCC 24433 came out at 8. In [2], the “Interaction against varied fungal strains: A. brasiliensis TCC 16404” value came out at 8. The “Interaction against varied fungal strains: FO MYA 3461” value with FO MYA 3461 is reported as 8. Also, the “Interaction against varied fungal strains: F. solani 46492” value in the assay with F. solani 46492 worked out at 8. Also, in the assay with C. albicans ATCC 90028, the “Interaction against varied fungal strains: C. albicans ATCC 90028” value worked out at 8. Moreover, the MIC in the assay with C. albicans ATCC 10231 and in the assay with C. albicans ATCC 14053 was 8 µg/mL (≈ 12 µM) in each case. Moreover, the “Interaction against varied fungal strains: F. solani 52628” value in the assay on F. solani 52628 stood at 8.
